# Assay results pooled from the literature.
# Protocols differ between the studies behind these lines. pKi: −log10 of the molar value.
# ADRA2A: Alpha-2A adrenergic receptor (ADRA2A, Homo sapiens, UniProt P08913)
# CA1: Carbonic anhydrase 1 (CA1, Homo sapiens, UniProt P00915)
# CA2: Carbonic anhydrase 2 (CA2, Homo sapiens, UniProt P00918)
target,observed,action,method,pKi,SMILES
ADRA2A,ligand displacement,,radioligand,6.76,Cc1cc(Oc2ncccc2CN2CCN(c3ccccc3C(F)(F)F)CC2)ccc1-c1c(C)c(=O)[nH]c(=O)n1C
CA1,enzyme activity,inhibitor,stopped-flow,7.17,NS(=O)(=O)c1nnc(NC(=O)CN2CCC(F)CC2)s1
CA1,enzyme activity,inhibitor,stopped-flow,< 4.00,Cc1ccc(OC(=O)c2ccc(=O)oc2)cc1
CA1,enzyme activity,inhibitor,stopped-flow,6.66,NS(=O)(=O)c1nnc(NC(=O)C2CCC3(CCCCC3)C2)s1 (stereo not drawn)
CA1,enzyme activity,inhibitor,,5.00,O=C(O)COCCN1CCN(C(c2ccccc2)c2ccc(Cl)cc2)CC1 (stereo not drawn)
CA1,enzyme activity,inhibitor,stopped-flow,< 4.00,O=C(Oc1ccc(Br)cc1)c1ccc(=O)oc1
CA2,enzyme activity,inhibitor,absorbance,5.06,Nc1nc2c(ncn2COCCO)c(=O)[nH]1
ADRA2A,ligand displacement,,radioligand,6.91,Cc1cc(Oc2ncccc2CN2CCN(c3ccccn3)CC2)ccc1-c1c(C)c(=O)[nH]c(=O)n1C
CA1,enzyme activity,inhibitor,,5.24,CC1=C(/C=C/C(C)=C/C=C/C(C)=C\C(=O)O)C(C)(C)CCC1
ADRA2A,ligand displacement,,radioligand,6.84,Cc1cc(Oc2ncccc2CN2CCN(c3ccccc3[N+](=O)[O-])CC2)ccc1-c1c(C)c(=O)[nH]c(=O)n1C
CA1,enzyme activity,inhibitor,stopped-flow,< 4.00,Cc1ccc(-n2cc(COC(=O)c3ccc(=O)oc3)nn2)cc1
CA1,enzyme activity,inhibitor,,5.07,C[C@H]1c2cccc(O)c2C(=O)C2=C(O)[C@]3(O)C(=O)C(C(N)=O)=C(O)[C@@H](N(C)C)[C@@H]3[C@@H](O)[C@@H]21
CA1,enzyme activity,inhibitor,stopped-flow,< 4.00,Cc1ccc(-n2cc(CNC(=O)c3ccc(=O)oc3)nn2)cc1
CA2,enzyme activity,inhibitor,absorbance,5.09,CC[C@H]1OC(=O)[C@H](C)[C@@H](O[C@H]2C[C@@](C)(OC)[C@@H](O)[C@H](C)O2)[C@H](C)[C@@H](O[C@@H]2O[C@H](C)C[C@H](N(C)C)[C@H]2O)[C@](C)(O)C[C@@H](C)CN(C)[C@H](C)[C@@H](O)[C@]1(C)O
CA1,enzyme activity,inhibitor,stopped-flow,< 4.00,O=C(NCc1cn(-c2ccc(Cl)cc2)nn1)c1ccc(=O)oc1
CA2,enzyme activity,inhibitor,stopped-flow,7.51,CC1(C)CCN(CC(=O)Nc2nnc(S(N)(=O)=O)s2)CC1
ADRA2A,ligand displacement,,radioligand,7.24,Cc1cc(Oc2ncccc2CN2CCN(c3ccccc3O)CC2)ccc1-c1c(C)c(=O)[nH]c(=O)n1C
CA2,enzyme activity,inhibitor,absorbance,4.75,CC(C)(C(=O)O)c1ccc(C(O)CCCN2CCC(C(O)(c3ccccc3)c3ccccc3)CC2)cc1 (stereo not drawn)
ADRA2A,ligand displacement,,radioligand,6.79,Cc1cc(Oc2ncccc2CN2CCN(c3cccc(Cl)c3)CC2)ccc1-c1c(C)c(=O)[nH]c(=O)n1C
CA2,enzyme activity,inhibitor,stopped-flow,7.74,CC(C(=O)Nc1nnc(S(N)(=O)=O)s1)C1CCCCC1 (stereo not drawn)
CA2,enzyme activity,inhibitor,absorbance,5.06,COc1ccnc(C[S+]([O-])c2nc3ccc(OC(F)F)cc3[nH]2)c1OC (stereo not drawn)
ADRA2A,ligand displacement,,radioligand,7.10,Cc1cc(Oc2ncccc2CN2CCN(c3ccccc3Cl)CC2)ccc1-c1c(C)c(=O)[nH]c(=O)n1C
CA1,enzyme activity,inhibitor,stopped-flow,< 4.00,O=C(NCc1cn(-c2ccccc2)nn1)c1ccc(=O)oc1
ADRA2A,ligand displacement,,radioligand,5.88,COc1ccc(N2CCN(Cc3cccnc3Oc3ccc(-c4c(C)c(=O)[nH]c(=O)n4C)c(C)c3)CC2)cc1
CA2,enzyme activity,inhibitor,absorbance,4.69,CN(C/C=C/C#CC(C)(C)C)Cc1cccc2ccccc12
CA2,enzyme activity,inhibitor,stopped-flow,7.93,Cc1ccc(CCC(=O)Nc2nnc(S(N)(=O)=O)s2)cc1
ADRA2A,ligand displacement,,radioligand,6.89,Cc1cc(Oc2ncccc2CN2CCN(c3ccccc3C#N)CC2)ccc1-c1c(C)c(=O)[nH]c(=O)n1C
